Bioassay records deposited in PubChem by several laboratories.
UCH37 inh – inhibitors of human deubiquitinating enzyme UCH37. Q9Y5K5. purified proteasome/UCH37, Ub-AMC cleavage fluorescence. inhibition, % (no concentration beside the values). 0.33% of 330,000 active. AID 588478;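 active = mean inhibition over replicate wells above about 20%, limit read from the data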
Target sequence (Q9Y5K5 whole entry, looked up): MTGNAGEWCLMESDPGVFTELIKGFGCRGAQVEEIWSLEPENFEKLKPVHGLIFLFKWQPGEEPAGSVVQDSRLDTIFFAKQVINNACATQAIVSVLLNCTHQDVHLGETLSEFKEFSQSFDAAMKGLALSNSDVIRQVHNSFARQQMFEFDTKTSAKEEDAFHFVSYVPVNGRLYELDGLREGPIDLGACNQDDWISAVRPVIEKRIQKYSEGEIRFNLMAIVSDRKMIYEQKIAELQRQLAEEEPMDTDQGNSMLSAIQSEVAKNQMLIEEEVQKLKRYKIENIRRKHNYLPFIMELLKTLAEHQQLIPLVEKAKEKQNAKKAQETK
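Assay system: Proteasome-bound UCH37. Buffer or medium: pH 7.4 Tris-HCl (50 mM) with ovalbumin, ATP-MgCl2, DTT. Incubation: 30 min preincubation with enzyme, 25 min cleavage at room temperature. Measured by: fluorescence, ex 355 nm, em 460 nm. Read-out basis: percent inhibition. Control set: wells without proteasome as full block, compound-free enzyme plus substrate as uninhibited.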
GSTO1 inh – blocks human GSTO1 in RBBP9 counter-screen; P78417; recombinant GSTO1, activity-based probe fluorescence polarization; inhibition, % at 5.96 µM; 1.1% of 300,000 active; AID 1974;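 active = inhibition above the campaign mean inhibition plus 3 SD, cut at about 35% in these data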
Target sequence (P78417 whole entry, looked up): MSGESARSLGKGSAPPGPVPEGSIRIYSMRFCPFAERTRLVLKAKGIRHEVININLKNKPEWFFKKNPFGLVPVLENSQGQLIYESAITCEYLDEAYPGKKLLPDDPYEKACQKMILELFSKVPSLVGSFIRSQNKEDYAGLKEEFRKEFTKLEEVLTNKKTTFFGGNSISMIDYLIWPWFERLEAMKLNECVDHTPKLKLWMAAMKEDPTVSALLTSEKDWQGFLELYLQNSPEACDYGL
HKDC1 inh – blocks human hexokinase HKDC1 activity | Q2TB90 | recombinant HKDC1, G6PDH/diaphorase resazurin coupled fluorescence | inhibition, % at 20 µM | 0.16% of 340,000 active | AID 493160;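 active = inhibition above about 35% when tested at 20 µM, limit read from the data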
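Assay system: in-house recombinant HK5 (HKDC1) enzyme. Input: HKDC1 at 5 µg/mL. Medium: Tris pH 8.0 buffer with MgCl2, Tween-20, BSA, BME. Dosing: single 20 µM dose. Schedule: 90 min reaction incubation at room temperature, dark. Signal: resazurin-to-resorufin fluorescence via G6PDH and diaphorase coupling, 525/613 nm. Controls: DMSO-enzyme wells negative, buffer-substituted wells positive.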
TDP2 absorb – blocks human TDP2 phosphodiesterase activity | O95551 | inhibition, % at 12.8 µM | recombinant TDP2, T5PNP hydrolysis, p-nitrophenol absorbance 415 nm | 0.34% of 370,000 active | AID 720702;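 active = inhibition above the mean of all tested compounds plus 3 SD, set per campaign, cut at about 25% in these data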
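Read-out basis: percent inhibition. System: recombinant human TDP2. Buffer or medium: Mg2+-containing Tris-HCl buffer, pH 7.5. Repeats: single replicate. Timing: reaction 2 h, 37 °C. Benchmarks: high control without enzyme, low control DMSO plus TDP2. Probe or stimulus: 5 mM T5PNP. Doses: 12.8 µM only. Measured by: epi absorbance of p-nitrophenol freed from T5PNP by hydrolysis.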
PAD4 inh – blocks human protein arginine deiminase 4; recombinant PAD4, RCA probe fluorescence polarization; inhibition, % at 6.36 µM; 0.41% of 330,000 active; AID 485272;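 active = percent inhibition above a cutoff equal to the mean of all tested compounds plus 3 SD, cut at about 15% in these data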
CTSL1 counter – blocks F. hepatica cathepsin L1 in PFM18AAP counter-screen | inhibition, % at 5.96 µM | recombinant F. hepatica cathepsin L1, Z-Leu-Arg-MCA fluorescence | 0.49% of 300,000 active;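 active = inhibition above the mean of all tested compounds plus 3 SD, set per screening campaign, cut at about 17% in these data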
Large screens that a line does not name were inactive. An excerpt weighted towards active compounds, which were near 1.6% of everything screened.

O=C(NNc1c2ccccc2nc2ccccc12)c1ccccc1O	none
COc1cc(C=NNC(=O)c2ccc(C)nc2)cc([N+](=O)[O-])c1O	none (no result: GSTO1 inh, HKDC1 inh, TDP2 absorb, PAD4 inh, CTSL1 counter)
COc1cc(C=NNC(=O)CNC(=O)c2ccco2)ccc1O	none (no result: GSTO1 inh, HKDC1 inh, TDP2 absorb, PAD4 inh, CTSL1 counter)
CC(C)c1nc2c(s1)CCc1onc(-c3ccc(Cl)cc3)c1-2	UCH37 inh 24
COc1ccccc1CNC(=O)CCCC(=O)n1nc(C)c2ccccc21	none
N#Cc1c(N)nc2c3c(sc(=N)c2c1N)NC(=O)CC3c1c(F)cccc1Cl (centres undefined)	GSTO1 inh 35 (no result: UCH37 inh)
CC(=O)Oc1cc(O)c2c(=O)c(OC(C)=O)c(-c3ccc(OC(C)=O)c(OC(C)=O)c3)oc2c1	GSTO1 inh 60 (no result: TDP2 absorb)
COC(=O)Cc1cc(=O)[nH]c(N=C(N)Nc2ccc(C(C)C)cc2)n1	none (no result: GSTO1 inh, HKDC1 inh, TDP2 absorb, PAD4 inh, CTSL1 counter)
COc1ccc(N2CCN(C(=O)C(NC(=O)c3c(F)cccc3F)C(C)C)CC2)cc1 (centres undefined)	CTSL1 counter 26
COc1cc(C(c2oc(CO)cc(=O)c2O)c2oc(CO)cc(=O)c2O)cc(OC)c1OC	CTSL1 counter 51
COc1ccc(-c2noc3c2-c2nc(C(C)C)sc2CC3)cc1	none
CC1CCN(C(=O)c2[nH]cnc2C(=O)NCc2ccc(CNC(=O)OC(C)(C)C)cc2)CC1	UCH37 inh 28 (no result: GSTO1 inh, CTSL1 counter)
O=[N+]([O-])c1cc(C=NO)ccc1Oc1cccc(Cl)c1	none (no result: GSTO1 inh, HKDC1 inh, TDP2 absorb, PAD4 inh, CTSL1 counter)
CCCCOc1ccc(S(=O)(=O)N2CCCCC2)cc1	none
CC(C)(C)OC(=O)CNC(=O)c1nc[nH]c1C(=O)N1CCc2ccccc2C1	UCH37 inh 31
CC(=NNC(=O)c1sc(NS(=O)(=O)c2ccccc2)nc1C)c1ccccc1	none (no result: GSTO1 inh, HKDC1 inh, TDP2 absorb, PAD4 inh, CTSL1 counter)
CCCCOc1ccc(S(=O)(=O)N2CCN(c3ccc(N4CCN(CC)CC4)nn3)CC2)cc1	CTSL1 counter 18
COc1cc(C=Nn2c(COc3ccccc3)n[nH]c2=S)cc(Br)c1O	none (no result: GSTO1 inh, HKDC1 inh, TDP2 absorb, PAD4 inh, CTSL1 counter)
COc1ccc(N2CCN(C(=O)COC(=O)[C@@H](NC(=O)c3ccccc3Cl)C(C)C)CC2)cc1	none (no result: GSTO1 inh, PAD4 inh, CTSL1 counter)
C=CC#CC[N+]1(CC#Cc2ccccc2)CCOCC1	UCH37 inh 29 (no result: GSTO1 inh, PAD4 inh, CTSL1 counter)
CC(C)(C)OC(=O)N1CCC(NC(=O)c2nc[nH]c2C(=O)N2CCc3ccccc3C2)CC1	UCH37 inh 29 (no result: GSTO1 inh, CTSL1 counter)
COc1cc(/C=C(/C#N)c2nc3ccccc3[nH]2)ccc1OCc1ccc(C(=O)O)o1	CTSL1 counter 20 (no result: UCH37 inh)
O=C(Cc1cccs1)NN=Cc1ccc([N+](=O)[O-])s1	none (no result: GSTO1 inh, HKDC1 inh, TDP2 absorb, PAD4 inh, CTSL1 counter)
CCCNC(=O)OC[C@H]1O[C@H](CCON=C[C@@H](OC)[C@H](C)/C=C/CC(=O)OC)C=C[C@@H]1Oc1ccc(OC)cc1	none (no result: GSTO1 inh, HKDC1 inh, TDP2 absorb, PAD4 inh, CTSL1 counter)
CC(O)[C@H](NC(=O)C1(c2ccccc2)CCN(C(=O)OC(C)(C)C)CC1)C(=O)O (some centres undefined)	CTSL1 counter 30
CN(C)Cc1c(C(=O)NN=Cc2cccc(OCc3ccccc3)c2)nnn1-c1nonc1N	none (no result: GSTO1 inh, HKDC1 inh, TDP2 absorb, PAD4 inh, CTSL1 counter)
O=C(NNc1c2ccccc2nc2ccccc12)c1ccccc1Cl	CTSL1 counter 18
CCc1c(C)nc(SCC(=O)NNC(=O)Cc2ccc(OC)cc2)[nH]c1=O	CTSL1 counter 18
COc1ccc(-c2oc3cc(OC(C)=O)cc(OC(C)=O)c3c(=O)c2OC)cc1	none (no result: GSTO1 inh, PAD4 inh, CTSL1 counter)
CCc1ccccc1NC(=O)N1CCCC(CCC(=O)N(C)CCc2ccccn2)C1 (centres undefined)	none
COCC(C)NC(=O)NC1(C(F)(F)F)Oc2ccc(Cl)cc2O1 (centres undefined)	GSTO1 inh 36
COc1cc(/C=N/NC(=O)CNC(=O)c2ccco2)ccc1O	CTSL1 counter 28 (no result: UCH37 inh)
Cc1nn(C(=O)CCC(=O)NCc2ccccc2Cl)c2ccccc12	CTSL1 counter 20
N#CC(=NNc1ccc([N+](=O)[O-])cc1)C(=N)N1CCCCC1	UCH37 inh 23 (no result: GSTO1 inh, HKDC1 inh, TDP2 absorb, PAD4 inh, CTSL1 counter)
COc1ccc(C=NNS(=O)(=O)c2ccc(NC(C)=O)cc2)cc1	none (no result: GSTO1 inh, HKDC1 inh, TDP2 absorb, PAD4 inh, CTSL1 counter)
N#CC(=C(O)CN1CCOCC1)c1nc(-c2ccccc2)cs1	none (no result: GSTO1 inh, HKDC1 inh, TDP2 absorb, PAD4 inh, CTSL1 counter)
COc1ccc2ccc(OC)c(C=Nn3cnnc3)c2c1	none (no result: GSTO1 inh, HKDC1 inh, TDP2 absorb, PAD4 inh, CTSL1 counter)
O=C(NN=Cc1ccc(Cl)s1)c1cccs1	none (no result: GSTO1 inh, HKDC1 inh, TDP2 absorb, PAD4 inh, CTSL1 counter)
Cc1n[nH]c(=S)n1N=Cc1ccc(-c2ccc(Cl)cc2)o1	none (no result: GSTO1 inh, HKDC1 inh, TDP2 absorb, PAD4 inh, CTSL1 counter)
O=C(NN=Cc1ccc(Cl)cc1Cl)c1sccc1-n1cccc1	none (no result: GSTO1 inh, HKDC1 inh, TDP2 absorb, PAD4 inh, CTSL1 counter)
COc1ccc(NC(=O)N2CCCC(CCC(=O)N(C)CCc3ccccn3)C2)cc1 (centres undefined)	CTSL1 counter 70
